Here are results for 16 molecules from ChEMBL document CHEMBL1126204, “Nucleic acid related compounds. 74. Synthesis and biological activity of 2'(and 3')-deoxy-2'(and 3')-methylenenucleoside analogues that function as mechanism-based inhibitors of S-adenosyl-L-homocysteine hydrolase and/or ribonucleotide reductase” (J Med Chem, 1992).

Assay [1] deals with L1210. Nature of the assay: In vitro inhibition of L1210 (murine leukemia) cell proliferation. The format is functional, cell-based. To be noted: Mus musculus. The essentials: (§1)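 Murine FM3A or L1210 cells in Eagle's MEM with 10% inactivated FCS, 2 mM L-glutamine and 0.075% NaHCO₃, seeded at 5 × 10⁵ cells/mL with compound (0.001–500 µM). After 2 days at 37 °C in humidified CO₂, viable cells were counted with a Coulter counter. IC₅₀ = 50% fewer viable cells; mean of 2–4 experiments.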

Assay [2] can be described thus: In vitro inhibition of Molt/4f (Human T-lymphoblast) cell proliferation. The format is functional. The method in brief: (§2)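 Human Molt/4F, MT-4, and Raji cells (wild-type, TK⁻ or dCK⁻) in RPMI-1640 with 10% inactivated FCS, 2 mM L-glutamine and 0.075% NaHCO₃, seeded at 7.5 × 10⁵ cells/mL with compound (0.001–500 µM). Incubated 3 days at 37 °C in humidified CO₂; viable cells counted by Coulter counter. IC₅₀ = 50% reduction in viable cells; means of 2–4 independent experiments.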

Assay [3] can be described thus: In vitro inhibition of FM3A (murine carcinoma) cell proliferation. It counts as functional. To be noted: Mus musculus. The method in brief:
as §1

The test system of assay [4] is MT4. The assay is described as follows: In vitro inhibition of MT-4 (Human T-lymphocyte) cell proliferation. The format is functional, cell-based. The method in brief: as §2

As usually defined, the IC50 is the midpoint of a concentration-inhibition curve. Low values mean greater potency, high ones weaker potency. On to `C=C1[C@@H](O)[C@H](n2cnc3c(N(C)C)nc(N)nc32)O[C@@H]1CO`, for which the IC50 in assay [1], in assay [2], in assay [3] and in assay [4] was > 500 µM throughout.
Take `C=C1[C@H](n2ccc(=O)[nH]c2=O)O[C@H](CO)[C@H]1O`: the IC50 in assay [1], in assay [2], in assay [3] and in assay [4] was > 500 µM in each case.
`C=C1[C@@H](O)[C@H](n2cnc3c(OC)nc(N)nc32)O[C@@H]1CO`: the IC50 in assay [1] is 446 µM; in assay [2] it was > 500 µM; in assay [3] it was 439 µM; in assay [4], > 500 µM.
On to `C=C1[C@@H](O)[C@H](n2cnc3c(N)ncnc32)O[C@@H]1CO`, for which the IC50 in assay [1] was 228 µM; in assay [2], > 500 µM; in assay [3] it was 466 µM; in assay [4] it was 43 µM.
The like results for `C=C1[C@H](n2cnc3c(Cl)nc(N)nc32)O[C@H](CO)[C@H]1O` were, in that order, 10 µM, 22 µM, 50 µM and 176 µM.
On to `C=C1[C@H](n2cnc3c(N)ncnc32)O[C@H](CO)[C@H]1O`, for which the IC50 in assay [1] is 65 µM; in assay [2], > 500 µM; in assay [3] it was 232 µM; in assay [4], 131 µM.
The corresponding values for `C=C1[C@@H](O)[C@H](n2cnc3c(O)ncnc32)O[C@@H]1CO` are > 200 µM, > 200 µM, > 200 µM and > 200 µM.
The corresponding values for `C=C1[C@H](n2cnc3c(N(C)C)nc(N)nc32)O[C@H](CO)[C@H]1O` are 454 µM, 335 µM, > 500 µM and > 500 µM.
The like results for `C=C1[C@H](n2cnc3c(SC)nc(N)nc32)O[C@H](CO)[C@H]1O` were, in that order, > 500 µM, > 500 µM, > 500 µM and > 500 µM.
`C=C1[C@H](n2cnc3c(S)nc(N)nc32)O[C@H](CO)[C@H]1O`: the IC50 in assay [1] is 20 µM; in assay [2] it was 24 µM; in assay [3] it was 26 µM; in assay [4], 0.48 µM.
The like results for `C=C1[C@@H](O)[C@H](n2cnc3c(S)nc(N)nc32)O[C@@H]1CO` were, in that order, 207 µM, 276 µM, 495 µM and 12 µM.
The like results for `C=C1[C@@H](O)[C@H](n2ccc(=O)[nH]c2=O)O[C@@H]1CO` were, in that order, > 500 µM, > 500 µM, > 500 µM and 450 µM.
The like results for `C=C1[C@H](n2cnc3c(OC)nc(N)nc32)O[C@H](CO)[C@H]1O` were, in that order, 10 µM, 23 µM, 41 µM and 180 µM.
Regarding `C=C1[C@H](n2cnc3c(O)ncnc32)O[C@H](CO)[C@H]1O`, the half-inhibitory concentration (IC50) was 60 µM in assay [1], > 200 µM in assay [2], 113 µM in assay [3] and > 200 µM in assay [4].
Regarding `C=C1[C@@H](O)[C@H](n2cnc3c(Cl)nc(N)nc32)O[C@@H]1CO`, the IC50 in assay [1] was 441 µM; in assay [2], > 500 µM; in assay [3] it was 469 µM; in assay [4], > 500 µM.
Turning to `C=C1[C@@H](O)[C@H](n2cnc3c(SC)nc(N)nc32)O[C@@H]1CO`, the IC50 in assay [1], in assay [2], in assay [3] and in assay [4] was > 500 µM each time.
